Assay results from PMC11526549 (Journal of Nanobiotechnology, 2024).
Read-outs that look alike come from different tables or passages of the source. Positions of bridges follow the written chain, without caps; N, C: chain ends. Residues, ends and D or L forms follow the SMILES beside them. *: point of attachment. Fmoc = O=C(OCC1c2ccccc2-c2ccccc21)*

How the values were obtained:
[1] = in comparison to self-assembled nanoparticles CPC-2; cited from earlier work
[2] = cited from earlier work
[3] = cited from earlier work; remark: listed apart in the source
mouse erythrocytes = assay: Hemolysis assay; type: cell-based; settings: 128 μM peptide, 8% mouse erythrocytes, 1 h, OD 540 nm; n=5
How it was run: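 Test compound (1–128 µM final) mixed 1:1 by volume with 8% mouse erythrocytes, 37 °C, 1 h. Spun 1500 rpm, 5 min, and supernatant A540 read. PBS set 0% and 0.1% Triton X-100 set 100%. Hemolysis (%) = (A_peptide−A0)/(A100−A0)×100.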

E. coli ATCC 25922 = assay: Serum stability test; type: in vitro ADME, Escherichia coli; settings: 37°C, 8 h, MIC vs E. coli ATCC 25922
[4] = Metabolic stability in liver tissue homogenate, HPLC; type: in vitro ADME; settings: mouse liver tissue homogenate 50 mg/mL, 8 h, mean of n=3
[5] = Proteolytic stability in trypsin, HPLC; type: in vitro ADME; settings: trypsin (1 w/v%)
How it was run: (§1)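 Test compound (2560 µM) incubated with 1 w/v% trypsin at 37 °C. Aliquots taken at 0.5, 1, 2, 4 and 6 h, diluted to 256 µM in 0.1% TFA/water and quantified by HPLC. Remaining peptide calculated as a time course; n=3.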

trypsin [6] = assay: Proteolytic stability in trypsin, HPLC; type: in vitro ADME; settings: 1 w/v% trypsin, after 4 h, HPLC
How it was run: as §1

S. aureus CGMCC 1.90032 [7] = assay: Mutation-proof concentration; type: cell-based, Staphylococcus aureus
S. aureus = assay: Membrane fluidity assay, Laurdan GP; type: cell-based, Staphylococcus aureus; settings: 5-80 µM, 1 h, n=3
S. aureus CGMCC 1.90032 [8] = assay: Time-kill kinetics; type: cell-based, Staphylococcus aureus
How it was run: (§2)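 Counts on MHA at 0, 0.5, 1, 2, 4, 6, 8, 10 and 24 h, in triplicate. MDK99 and MDK99.99 are the minimum times to 99% and 99.99% kill.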

E. coli CGMCC 1.90026 [9] = assay: Time-kill kinetics; type: cell-based, Escherichia coli; settings: 1×, 2× or 4× MIC
How it was run: as §2

E. coli CGMCC 1.90026 [10] = assay: Membrane integrity, PI uptake by flow cytometry; type: cell-based, Escherichia coli; settings: range over 5-80 µM and both E. coli strains (Fig. 7A, Figure S15A)
How it was run: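 Clinical E. coli CGMCC 1.90026 treated with test compound at 5, 20, 40 or 80 µM. Propidium iodide-positive cells counted by flow cytometry as the membrane penetration rate.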

[11] = CMC determination with ANS fluorescent probe; type: physicochemical; settings: in PBS
How it was run: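 CMC is the crossing point of the 480 nm intensity plotted against log peptide concentration. A parallel run at 80 µM peptide adds LPS or LTA (final 1 µM) to test their effect on assembly.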

[12] = system: E. coli liposomes (polar lipid extracts); assay: Membrane fluidity assay, Laurdan GP; type: cell-based, Escherichia coli; settings: 5-80 µM, 1 h, concentration-dependent, n=3
E. coli CGMCC 1.90026 [13] = assay: Mutation-proof concentration; type: cell-based, Escherichia coli
E. coli = assay: Cytoplasmic membrane potential, DiSC3; type: cell-based, Escherichia coli; settings: DiSC3-5, 5-80 µM, no dose-dependent effect
How it was run: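 Clinical isolate E. coli CGMCC 1.90026 exposed to test compound. Cytoplasmic membrane potential change followed with the potentiometric dye DiSC3-5.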

S. aureus CGMCC 1.90032 [14] = assay: Mouse mastitis model; type: in vivo; settings: compared with NC group
How it was run: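 Female ICR mice 10 d post-partum, separated from pups 2 h before infection. Under anaesthesia, nipple tip trimmed 0.5 mm. Mid-log S. aureus CGMCC 1.90032 (PBS-washed, 1×10^3 CFU/mL, 100 µL) inoculated via the fourth-pair nipple ducts. Test compound (100 or 200 µM) given intraductally 3 h post-infection. Groups: uninfected, untreated, ceftiofur sodium 200 µM. Mammary and spleen organ indices recorded.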

E. coli CGMCC 1.90026 [15] = assay: Mouse mastitis model; type: in vivo
How it was run: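 Female ICR mice 10 d post-partum, pups removed 2 h before infection. Under anaesthesia, 0.5 mm trimmed from the fourth nipple pair. Mid-log E. coli CGMCC 1.90026 (PBS-washed, 5×10^3 CFU/mL, 100 µL) given through the nipple duct. 3 h later, test compound (100 or 200 µM) given via the mammary duct. Groups: uninfected, untreated, ceftiofur sodium 200 µM. Mammary TNF-α, IL-1β, IL-6 and IL-2 measured.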

[16] = Particle size of self-assembled AMPs; type: physicochemical; settings: 80 µM peptide, SEM/TEM
How it was run: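 Test compound at 80 µM, alone or with LPS or LTA (final 1 µM), imaged by SEM and TEM to assess assembly morphology and particle size.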

ζ-potential = type: physicochemical; settings: 80 µM in PBS pH 7.4, room temperature
trypsin [17] = assay: Trypsin resistance of LPS-induced nanofibers versus nanoparticles, HPLC; type: in vitro ADME; settings: n=3
How it was run: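 Peptide (80 µM), LPS (1 µM) and trypsin (10 µM) combined in different orders. In one arm LPS pre-forms nanofibers before trypsin; in another peptide is pre-incubated with trypsin before LPS. A non-specific assembly condition serves as reference. Peptide retention measured by HPLC and expressed as a ratio to that reference; n=3.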

[18] = LTA binding assay with BC probe; parameters: species or system S. aureus; settings: BC probe 10 µM, LTA 1 µM, Tris 50 mM pH 7.4; 0.125-64 µM peptide; n=3
[19] = LPS binding assay with BC probe; parameters: species or system E. coli; settings: BC probe 10 µM, LPS 1 µM, Tris 50 mM pH 7.4; 0.125-64 µM peptide; n=3

## Chitosan-GPLGVRGC-PEG2000- CGGG(KLAKLAK)2 [CPC-1]
[1]
  prolongation of the half-life at the site of infection: fourfold

## FLGALFRALSRLL [PTP-7]
[2]; before self-assembly
  stability in serum: 2 h
[2]; by self-assembly technology
  stability in serum: more than 5 h

## BP-KFFVLK-RLKLILKSK [BET]
[3]; LPS induction
  time to complete transformation from nanoparticles to nanofibers: 72 h

## CC(C)[C@@H]1NC(=O)CNC(=O)[C@H](CC(N)=O)NC(=O)[C@H](CCCNC(=N)N)NC(=O)[C@H](Cc2ccc(O)cc2)NC(=O)[C@H](C(C)C)NC(=O)[C@@H](NC(=O)[C@@H](NC(=O)[C@H](CC(N)=O)NC(=O)[C@H](Cc2c[nH]c3ccccc23)NC(=O)[C@H](C)NC(=O)[C@H](Cc2ccccc2)NC(=O)CN)C(C)C)CSSC[C@@H](C(=O)N[C@@H](Cc2cnc[nH]2)C(=O)N[C@@H](CCCNC(=N)N)C(=O)N[C@@H](CCCNC(=N)N)C(=O)N[C@@H](C)C(=O)N[C@@H](CC(N)=O)C(N)=O)NC(=O)[C@H](C(C)C)NC(=O)[C@H](CCCNC(=N)N)NC1=O [N6] (H-GFAWNVCVYRNGVRVCHRRAN-NH2; disulfide 7-16)
Mouse erythrocytes
  hemolysis rate: no hemolysis
E. coli ATCC 25922
  MIC after incubation in 25% serum: twofold
[4]
  peptide retention rate in liver tissue: less than 9.76%
[5]
  metabolised at 0.5 h, 2560 µM: > 50%
Trypsin [6]
  degradation in trypsin: completely degraded

## CC(C)[C@@H]1NC(=O)CNC(=O)[C@H](CC(N)=O)NC(=O)[C@H](CCCNC(=N)N)NC(=O)[C@H](Cc2ccc(O)cc2)NC(=O)[C@H](C(C)C)NC(=O)[C@@H](NC(=O)[C@@H](NC(=O)[C@H](CC(N)=O)NC(=O)[C@H](Cc2c[nH]c3ccccc23)NC(=O)[C@H](C)NC(=O)[C@H](Cc2ccccc2)NC(=O)CN)C(C)C)CSSC[C@@H](C(=O)N[C@@H](Cc2c[nH]cn2)C(=O)N[C@@H](CCCNC(=N)N)C(=O)N[C@@H](CCCNC(=N)N)C(=O)N[C@@H](C)C(=O)N[C@@H](CC(N)=O)C(N)=O)NC(=O)[C@H](C(C)C)NC(=O)[C@H](CCCNC(=N)N)NC1=O [N6] (H-GFAWNVCVYRNGVRVCHRRAN-NH2; disulfide 7-16)
S. aureus CGMCC 1.90032 [7]
  SI (MPCs/MIC): 6.4
S. aureus
  Laurdan GP (membrane fluidity): also increased
S. aureus CGMCC 1.90032 [8]; minimum time for 99% sterilization
  MDK99: 1.45 h
S. aureus CGMCC 1.90032 [8]; minimum time for 99.99% sterilization
  MDK99.99: 1.99 h
E. coli CGMCC 1.90026 [9]
  time to complete eradication: ≤ 4 h
E. coli CGMCC 1.90026 [10]
  membrane penetration rates toward E. coli: 2.34 -80.7%
[11]; fluorescence in direct correlation with concentration
  self-assembly by ANS fluorescence: incapable of self-assembling
[12]
  Laurdan GP (membrane fluidity): significant increase in Laurdan GP
E. coli CGMCC 1.90026 [13]
  SI (MPCs/MIC): 6.4
E. coli
  plasma membrane depolarization: underwent depolarization
S. aureus CGMCC 1.90032 [14]
  indices of the mammary gland and spleen: significantly decreased
E. coli CGMCC 1.90026 [15]
  histopathology of mammary gland (HE): significant improvement in inflammatory symptoms
E. coli CGMCC 1.90026 [15]; 100 or 200 µM, ELISA, n=4
  levels of inflammatory factors (TNF-α, IL-1ß, IL-6 and IL-2) in mammary tissue: significantly reduced

## BP-KLVFF -RLYLRIGRR [HDMP]
[3]; LTA induction
  time to complete transformation from nanoparticles to nanofibers: 48 h

## CC(C)C[C@H](NC(=O)[C@H](CCCCN)NC(=O)OCC1c2ccccc2-c2ccccc21)C(=O)N[C@H](C(=O)N[C@@H](Cc1ccccc1)C(=O)N[C@@H](Cc1ccccc1)C(=O)N[C@@H](CCCCN)C(=O)NCC(=O)N[C@@H](Cc1ccccc1)C(=O)N[C@@H](C)C(=O)N[C@@H](Cc1c[nH]c2ccccc12)C(=O)N[C@@H](CC(N)=O)C(=O)N[C@H](C(=O)N[C@H]1CSSC[C@@H](C(=O)N[C@@H](Cc2c[nH]cn2)C(=O)N[C@@H](CCCNC(=N)N)C(=O)N[C@@H](CCCNC(=N)N)C(=O)N[C@@H](C)C(=O)N[C@@H](CC(N)=O)C(N)=O)NC(=O)[C@H](C(C)C)NC(=O)[C@H](CCCNC(=N)N)NC(=O)[C@H](C(C)C)NC(=O)CNC(=O)[C@H](CC(N)=O)NC(=O)[C@H](CCCNC(=N)N)NC(=O)[C@H](Cc2ccc(O)cc2)NC(=O)[C@H](C(C)C)NC1=O)C(C)C)C(C)C [FKN] (Fmoc-KLVFFKGFAWNVCVYRNGVRVCHRRAN-NH2; disulfide 13-22)
E. coli ATCC 25922
  MIC after incubation in 25% serum: stable MICs
S. aureus CGMCC 1.90032 [8]; various concentrations
  time to complete kill: ≤ 1 h
[16]
  particle sizes of nanoparticles: 69.78±11.56 nm
E. coli CGMCC 1.90026 [9]
  time to complete eradication: ≤ 4 h
ζ-potential
  zeta-potential: 24 mV
[11]; ANS 25.6 µM, 1 h, fluorescence at 480 nm vs log concentration
  critical micelle concentration (CMC): 7.94 µM
[4]
  peptide retention rate in liver tissue: 33.93%
Trypsin [17]; 80 µM peptide pre-incubated with LPS 1 µM, then trypsin 10 µM 0.5 h
  protein retention rate of nanofibers: 90.1%
Trypsin [17]; 80 µM peptide without LPS pre-assembly, trypsin 10 µM 0.5 h
  protein retention rate of nanoparticles: 76.63%
[5]; peptide retention rate, 1 w/v% trypsin, 6 h, HPLC, mean of n=3
  remaining at 6 h, 2560 µM: 44.2%
[18]
  affinity to LTA of S. aureus: even greater than that of N6
[19]
  affinity to LPS of E. coli: even greater than that of N6
